From ChEMBL document CHEMBL1149438, “Antimalarial activity of 4-(5-trifluoromethyl-1H-pyrazol-1-yl)-chloroquine analogues” (Bioorg Med Chem Lett, 2006) come the findings set out here.

For one assay, the system named is Plasmodium falciparum. The assay can be described thus: Antimalarial activity against chloroquine-resistant Plasmodium falciparum W2 infected human erythrocytes. The class given is functional, organism-based. Put shortly:
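P. falciparum W2 (chloroquine-resistant) grown in human O+ erythrocytes, RPMI 1640 with 10% human plasma. Sorbitol-synchronized trophozoites plated at 2% parasitaemia, 2.5% haematocrit. Molecules dissolved in ethanol, serially diluted in hypoxanthine-free RPMI 1640, chloroquine reference run in parallel. Growth read by [³H]hypoxanthine incorporation. IC50 taken relative to drug-free control cultures.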

Assay [1] concerns Plasmodium berghei. Put plainly: Growth inhibition of Plasmodium berghei infected BALB/c mice (Mus musculus) at 20 mg/kg perorallydose. Conditions: route oral. Type of assay: functional, NK65. Set-up: scale not given: the % may be the effect or the level left. Put shortly: (§1)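 Balb/c mice infected with blood-stage P. berghei, 6 per group, given 20 mg/kg orally or subcutaneously. Controls were untreated or saline-treated mice, plus mice given non-curative chloroquine. Blood smears were methanol-fixed and Giemsa-stained, and parasitaemia was counted in 1000 to 6000 erythrocytes. Percent reduction of parasite growth is relative to non-treated mice at day 7 post-inoculation.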

The subject of assay [2] is Plasmodium berghei. Put plainly: Growth inhibition of Plasmodium berghei infected BALB/c mice (Mus musculus) at 20 mg/kg subcutaneous dose. Type of assay: functional, NK65. Set-up: scale not given: the % may be the effect or the level left. Put shortly:
as §1

Assay [3] deals with Plasmodium berghei. Put plainly: Growth inhibition of Plasmodium berghei in BALB/c mice (Mus musculus) at 15 mg/kg peroral dose. The class given is functional, NK65. Details: scale not given: the % may be the effect or the level left. To be noted: route oral.
Assay [4] deals with Plasmodium berghei. Put plainly: Growth inhibition of Plasmodium berghei infected BALB/c mice (Mus musculus) at 15 mg/kg subcutaneous dose. Set-up: scale not given: the % may be the effect or the level left. Type of assay: functional, NK65.

Converted amounts (≈) assume the structure as drawn.

A word on the IC50: it is the point on the concentration scale where inhibition reaches its midpoint. With `FC(F)(F)c1cc(-c2ccc(Br)cc2)nn1-c1ccnc2cc(Cl)ccc12`, the IC50 in the assay on Plasmodium falciparum was > 50 µg/mL.
Regarding `COc1ccc(-c2cc(C(F)(F)F)n(-c3ccnc4cc(Cl)ccc34)n2)cc1`, the IC50 in the assay with Plasmodium falciparum is > 50 µg/mL.
In turn, `Cc1cc(C(F)(F)F)n(-c2ccnc3cc(Cl)ccc23)n1` showed an IC50 in the assay on Plasmodium falciparum of 4.29 µg/mL (≈ 13.8 µM).
Regarding `O=[N+]([O-])c1ccc(C2=NN(c3ccnc4cc(Cl)ccc34)C(O)(C(F)(F)F)C2)cc1` (stereo not given), in the assay on Plasmodium falciparum, the IC50 is 5.71 µg/mL (≈ 13.1 µM).
Molecule `OC1(C(F)(F)F)CC(c2ccc(F)cc2)=NN1c1ccnc2cc(Cl)ccc12` (stereo not given) displayed an IC50 with Plasmodium falciparum of 2.13 µg/mL (≈ 5.2 µM).
`FC(F)(F)c1cc(-c2ccccc2)nn1-c1ccnc2cc(Cl)ccc12` yielded an IC50 in the assay on Plasmodium falciparum of 9.53 µg/mL (≈ 25.5 µM).
Take `OC1(C(F)(F)F)CC(c2ccccc2)=NN1c1ccnc2cc(Cl)ccc12` (stereo not given): the Activity in the assay on Plasmodium berghei [1] and in the assay with Plasmodium berghei [2] was 0% each time. In the assay on Plasmodium falciparum, this molecule had an IC50 of 1.39 µg/mL (≈ 3.55 µM).
Take `CCN(CC)CCCC(C)Nc1ccnc2cc(Cl)ccc12` (stereo not given) [CHLOROQUINE]: the Activity with Plasmodium berghei [3] was determined as 53%; in the assay with Plasmodium berghei [4], 100%.
Consider `OC1(C(F)(F)F)CC(c2ccc(Br)cc2)=NN1c1ccnc2cc(Cl)ccc12` (stereo not given), for which the Activity in the assay on Plasmodium berghei [1] is on record as 0%; with Plasmodium berghei [2] it was 82%. The same molecule had a half-maximal inhibitory concentration (IC50) in the assay with Plasmodium falciparum of 1.55 µg/mL (≈ 3.29 µM).
In the assay with Plasmodium falciparum, `Fc1ccc(-c2cc(C(F)(F)F)n(-c3ccnc4cc(Cl)ccc34)n2)cc1` displayed an IC50 of 27.6 µg/mL (≈ 70.5 µM).
With `FC(F)(F)c1cc(-c2ccc(Cl)cc2)nn1-c1ccnc2cc(Cl)ccc12`, in the assay with Plasmodium falciparum, the half-inhibitory concentration (IC50) was > 50 µg/mL.
Turning to `O=[N+]([O-])c1ccc(-c2cc(C(F)(F)F)n(-c3ccnc4cc(Cl)ccc34)n2)cc1`, the IC50 with Plasmodium falciparum was > 50 µg/mL.
Take `Cc1ccc(C2=NN(c3ccnc4cc(Cl)ccc34)C(O)(C(F)(F)F)C2)cc1` (stereo not given): it took 3.04 µg/mL (≈ 7.49 µM) to reach half-maximal inhibition in the assay on Plasmodium falciparum (IC50).
`FC(F)(F)c1cc(-c2ccc(-c3ccccc3)cc2)nn1-c1ccnc2cc(Cl)ccc12` registered an IC50 with Plasmodium falciparum of 18.5 µg/mL (≈ 41.2 µM).
For `COc1ccc(C2=NN(c3ccnc4cc(Cl)ccc34)C(O)(C(F)(F)F)C2)cc1` (stereo not given), the IC50 in the assay with Plasmodium falciparum is > 50 µg/mL.
Molecule `OC1(C(F)(F)F)CC(c2ccc(-c3ccccc3)cc2)=NN1c1ccnc2cc(Cl)ccc12` (stereo not given) gave an IC50 in the assay on Plasmodium falciparum of 2.12 µg/mL (≈ 4.53 µM).
Still for that read-out and setting: the figure for `Cc1ccc(-c2cc(C(F)(F)F)n(-c3ccnc4cc(Cl)ccc34)n2)cc1` is > 50 µg/mL.
Take `OC1(C(F)(F)F)CC(c2ccc(Cl)cc2)=NN1c1ccnc2cc(Cl)ccc12` (stereo not given): the Activity in the assay with Plasmodium berghei [1] amounted to 0%; in the assay with Plasmodium berghei [2] it was 47%. This molecule also yielded an IC50 in the assay with Plasmodium falciparum of 1.69 µg/mL (≈ 3.97 µM).
